Laboratory results reported in publication PMC3947152 (European journal of nuclear medicine and molecular imaging, 2013).
Where two headings read alike, the source gives them in different places.

Key:
hNET = hNET (Homo sapiens, UniProt P23975); assay: Competitive inhibition of ^123I-MIBG binding/uptake in C6-hNET cells; assay type: cell-based
Outline: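 C6 cells stably transduced with hNET; triplicate samples of ~0.5×10^6 cells with ~3.7 kBq 123I-MIBG and 0.005–50 nmol unlabeled benzylguanidine competitor in 0.5 mL medium, 37 °C, 2 h. Cells collected by rapid filtration on glass microfiber filters, washed 3× with ice-cold Tris-buffered saline pH 7.4, gamma counted. Cell-bound activity plotted against competitor concentration; IC50 by least-squares fit.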

C6-hNET xenografts = assay: PET imaging with ROI analysis of mice bearing C6-hNET and C6-WT xenografts; assay type: in vivo; conditions: for PET image-based tumor-to-intestine signal ratio: C6-hNET xenograft
Outline: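 Male athymic NCr-nu/nu mice (7–9 weeks) implanted subcutaneously with 5×10^6 C6-hNET cells (right shoulder) and 5×10^6 C6-WT cells (left shoulder) in medium/matrigel 1:1. Scanned at day 20 with tumors 150–350 mm³. Tail-vein injection of 3.7–11.1 MBq 18F tracer in saline. R4 microPET under 2% isoflurane, 10-min acquisitions at 1 h and 4 h p.i., 350–750 keV window. ROI maximum pixel values (%ID/mL) used; 5–7 animals per group.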

[1] = tested on: C6-hNET and C6-WT xenografts; assay: Biodistribution in animals bearing dual C6-hNET and C6-WT xenografts; assay type: in vivo, mice; conditions: for % Injected Dose/g tissue, C6-WT: C6-WT xenograft; for % Injected Dose/g tissue, C6-hNET: C6-hNET xenograft
C6-hNET cells = assay: In vitro uptake in hNET-transduced and wild-type C6 cells; assay type: cell-based, rat; conditions: 2 h incubation at 37 °C
Outline: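 Both C6-hNET and wild-type C6 cells grown in DMEM HG. 1.0×10^6 cells in 1.0 mL medium, in triplicate, shaken with radiotracer (~11.1 kBq 18F-labeled or ~3.7 kBq radioiodinated) at 37 °C for 2 h. Cells filtered on glass microfiber filters, washed 3× with ice-cold TBS pH 7.4, gamma counted as % added activity per 10^6 cells. Nonspecific uptake measured with 200 µM MIBG (final). 2–5 independent experiments.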

[2] = Lipophilicity: distribution coefficient between 1-octanol and PBS pH 7.4; assay type: physicochemical; conditions: 1-octanol/PBS
Outline: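 Octanol and PBS (pH 7.4) pre-equilibrated together for 24 h. Radiotracer (~11.1 kBq 18F; ~3.7 kBq 123I) added to the octanol/PBS pair, in triplicate, shaken 2 h at room temperature, then centrifuged 5 min at 2,000 rpm. Aliquots of each phase gamma counted; logD = log10(octanol counts/PBS counts).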

human serum protein = assay: Plasma protein binding by ultrafiltration, human; assay type: in vitro ADME; conditions: 37 °C, 0.5 h
Outline: (§1)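 Radiotracer in 10 µL (~7.4 kBq 18F; ~3.7 kBq 123I) added to 190 µL human or mouse plasma, in triplicate, gently shaken 37 °C, 0.5 h. Ultrafiltration by centrifugation 10 min at 9,000 rpm. 20 µL of pre-filtration plasma (total) and 20 µL of ultrafiltrate (unbound) gamma counted; unbound fraction taken from ultrafiltrate relative to total.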

mouse serum protein = assay: Plasma protein binding by ultrafiltration, mouse; assay type: in vitro ADME; conditions: 37 °C, 0.5 h
Outline: as §1

[3] = C6-hNET cells, ^123I-MIBG as radioligand, 37 °C, 2 h

Sequence of hNET (P23975 whole entry): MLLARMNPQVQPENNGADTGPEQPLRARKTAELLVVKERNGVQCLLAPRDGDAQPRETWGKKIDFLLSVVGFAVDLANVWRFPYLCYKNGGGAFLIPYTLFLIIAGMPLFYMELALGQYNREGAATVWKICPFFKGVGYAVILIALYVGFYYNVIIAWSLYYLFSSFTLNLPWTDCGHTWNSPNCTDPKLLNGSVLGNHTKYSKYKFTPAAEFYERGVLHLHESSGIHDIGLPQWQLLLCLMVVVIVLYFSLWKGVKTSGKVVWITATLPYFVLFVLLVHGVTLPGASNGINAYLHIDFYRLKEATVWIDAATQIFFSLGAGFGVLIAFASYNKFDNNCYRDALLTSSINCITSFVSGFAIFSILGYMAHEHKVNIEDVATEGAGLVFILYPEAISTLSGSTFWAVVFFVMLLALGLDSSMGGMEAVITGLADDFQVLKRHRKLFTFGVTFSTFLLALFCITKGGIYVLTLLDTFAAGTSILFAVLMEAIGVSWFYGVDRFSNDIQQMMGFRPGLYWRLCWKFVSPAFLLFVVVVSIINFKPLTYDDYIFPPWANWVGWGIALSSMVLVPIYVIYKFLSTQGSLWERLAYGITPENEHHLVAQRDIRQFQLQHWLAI

Row | SMILES | IC50 (hNET; [3]) [µM] | % Injected Dose/g tissue, Adrenals ([1]; 4 h p.i.) [%ID/g] | % Injected Dose/g tissue, Blood ([1]; 4 h p.i.) [%ID/g] | % Injected Dose/g tissue, Bone ([1]; 4 h p.i.) [%ID/g] | % Injected Dose/g tissue, C6-WT ([1]; 4 h p.i.) [%ID/g] | % Injected Dose/g tissue, Heart ([1]; 4 h p.i.) [%ID/g] | % Injected Dose/g tissue, Intestinal contents (L) ([1]; 4 h p.i.) [%ID/g] | % Injected Dose/g tissue, Intestinal contents (S) ([1]; 4 h p.i.) [%ID/g] | % Injected Dose/g tissue, Intestinal wall (L) ([1]; 4 h p.i.) [%ID/g] | % Injected Dose/g tissue, Intestinal wall (S) ([1]; 4 h p.i.) [%ID/g] | % Injected Dose/g tissue, Kidneys ([1]; 4 h p.i.) [%ID/g] | % Injected Dose/g tissue, Liver ([1]; 4 h p.i.) [%ID/g] | % Injected Dose/g tissue, Lungs ([1]; 4 h p.i.) [%ID/g] | % Injected Dose/g tissue, Muscle ([1]; 4 h p.i.) [%ID/g] | % Injected Dose/g tissue, Pancreas ([1]; 4 h p.i.) [%ID/g] | % Injected Dose/g tissue, Salivary glands ([1]; 4 h p.i.) [%ID/g] | % Injected Dose/g tissue, Spleen ([1]; 4 h p.i.) [%ID/g] | % Injected Dose/g tissue, Stomach ([1]; 4 h p.i.) [%ID/g] | also measured
1 | N=C(N)NCc1cccc(F)c1 [MFBG] | 4.86 ± 0.59 | – | – | – | – | – | – | – | – | – | – | – | – | – | – | – | – | – | –
2 | N=C(N)NCc1cccc(I)c1 [MIBG, meta-iodobenzylguanidine] | 1.72 ± 0.58 | – | – | – | – | – | – | – | – | – | – | – | – | – | – | – | – | – | –
3 | NC(N)=NCc1ccc(F)cc1 [PFBG] | 9.8 ± 2.5 | – | – | – | – | – | – | – | – | – | – | – | – | – | – | – | – | – | –
4 | N=C(N)NCc1ccc(I)cc1 [PIBG, para-iodobenzylguanidine] | 7.2 ± 0.5 | – | – | – | – | – | – | – | – | – | – | – | – | – | – | – | – | – | –
5 | N=C(N)NCc1cccc(F)c1 [[^18F]MFBG] [meta-[^18F]fluorobenzylguanidine] | 4.9 ± 0.6 | – | – | – | – | – | – | – | – | – | – | – | – | – | – | – | – | – | –
6 | N=C(N)NCc1cccc([18F])c1 [[^18F]MFBG] [meta-[^18F]fluorobenzylguanidine] | – | 5.56±2.34 | 0.25±0.05 | 0.89±0.16 | 0.57±0.08 | 2.21±0.66 | 1.26±0.23 | 1.36±0.11 | 1.72±0.52 | 2.16±0.26 | 0.99±0.29 | 2.05±0.30 | 1.30±0.20 | 0.62±0.09 | 0.78±0.06 | 6.09±1.02 | 1.50±0.19 | 0.46±0.12 | fold lower affinity to hNET compared to ^123I/[^124I]MIBG (hNET; from IC50 values in C6-hNET cells): 2.8 fold; fold higher accumulation in C6-hNET tumors than [^18F]PFBG (C6-hNET xenografts; 1 h p.i., in vivo): 1.6 fold; PET image-based tumor-to-intestine signal ratio (C6-hNET xenografts; 1 h post injection): 1.3±0.2; PET image-based tumor-to-intestine signal ratio (C6-hNET xenografts; 4 h post injection): 2.4±0.3; % Injected Dose/g tissue, C6-hNET ([1]; 4 h p.i.): 4.25±0.95 %ID/g; C6-hNET/tissue ratio, Blood ([1]; C6-hNET/Blood, 4 h p.i.): 17.1±4.4; C6-hNET/tissue ratio, Intestine wall (L) ([1]; C6-hNET/Intestine wall (L), 4 h p.i.): 1.8±0.7; C6-hNET/tissue ratio, Intestine wall (S) ([1]; C6-hNET/Intestine wall (S), 4 h p.i.): 1.9±0.4; C6-hNET/tissue ratio, Liver ([1]; C6-hNET/Liver, 4 h p.i.): 2.1±0.4; C6-hNET/tissue ratio, Muscle ([1]; C6-hNET/Muscle, 4 h p.i.): 6.8±0.9; C6-hNET/tissue ratio, Salivary gland ([1]; C6-hNET/Salivary gland, 4 h p.i.): 0.7±0.1
7 | N=C(N)NCc1ccc(F)cc1 [[^18F]PFBG, para-[^18F]fluorobenzylguanidine] | 9.8 ± 2.5 | – | – | – | – | – | – | – | – | – | – | – | – | – | – | – | – | – | –
8 | N=C(N)NCc1ccc([18F])cc1 [[^18F]PFBG, para-[^18F]fluorobenzylguanidine] | – | – | – | – | – | – | – | – | – | – | – | – | – | – | – | – | – | – | fold lower uptake in C6-hNET cells than that of ^123I/[^124I]MIBG (C6-hNET cells): 4 fold; PET image-based tumor-to-intestine signal ratio (C6-hNET xenografts; 1 h post injection): 0.4±0.1; PET image-based tumor-to-intestine signal ratio (C6-hNET xenografts; 4 h post injection): 1.5±0.3
9 | N=C(N)NCc1cccc([131I])c1 [[^124I]MIBG, meta-iodobenzylguanidine] | – | 13.9±1.7 | 0.76±0.15 | 2.56±0.27 | 1.27±0.10 | 19.6±2.5 | 3.62±0.89 | 6.92±1.79 | 7.88±0.74 | 10.3±0.6 | 2.09±0.10 | 5.42±0.44 | 9.50±2.26 | 3.21±0.28 | 3.48±0.31 | 29.1±1.8 | 4.43±0.35 | 2.85±0.54 | % Injected Dose/g tissue, Adrenals ([1]; 24 h p.i.): 7.46±1.78 %ID/g; % Injected Dose/g tissue, Blood ([1]; 24 h p.i.): 0.21±0.02 %ID/g; % Injected Dose/g tissue, Bone ([1]; 24 h p.i.): 0.45±0.09 %ID/g; % Injected Dose/g tissue, C6-WT ([1]; 24 h p.i.): 0.22±0.02 %ID/g; % Injected Dose/g tissue, C6-hNET ([1]; 24 h p.i.): 3.58±0.55 %ID/g; % Injected Dose/g tissue, Heart ([1]; 24 h p.i.): 2.93±0.17 %ID/g; % Injected Dose/g tissue, Intestinal contents (L) ([1]; 24 h p.i.): 2.00±0.06 %ID/g; % Injected Dose/g tissue, Intestinal contents (S) ([1]; 24 h p.i.): 1.76±0.40 %ID/g; % Injected Dose/g tissue, Intestinal wall (L) ([1]; 24 h p.i.): 3.18±0.45 %ID/g; % Injected Dose/g tissue, Intestinal wall (S) ([1]; 24 h p.i.): 2.66±0.18 %ID/g; % Injected Dose/g tissue, Kidneys ([1]; 24 h p.i.): 0.64±0.04 %ID/g; % Injected Dose/g tissue, Liver ([1]; 24 h p.i.): 1.00±0.05 %ID/g; % Injected Dose/g tissue, Lungs ([1]; 24 h p.i.): 1.55±0.37 %ID/g; % Injected Dose/g tissue, Muscle ([1]; 24 h p.i.): 0.69±0.07 %ID/g; % Injected Dose/g tissue, Pancreas ([1]; 24 h p.i.): 0.75±0.10 %ID/g; % Injected Dose/g tissue, Salivary glands ([1]; 24 h p.i.): 7.95±0.81 %ID/g; % Injected Dose/g tissue, Spleen ([1]; 24 h p.i.): 1.36±0.27 %ID/g; % Injected Dose/g tissue, Stomach ([1]; 24 h p.i.): 1.08±0.08 %ID/g
10 | N=C(N)NCc1cccc(I)c1 [^123I-MIBG, meta-iodobenzylguanidine] | – | 7.34±2.63 | 0.66±0.10 | 0.71±0.10 | 0.49±0.04 | 2.10±0.14 | 2.25±0.29 | 5.24±0.46 | 2.96±0.74 | 3.67±1.05 | 0.84±0.11 | 2.27±0.18 | 2.84±0.38 | 0.95±0.13 | 1.15±0.13 | 8.41±0.83 | 2.51±0.29 | 0.77±0.34 | logD at 2 h [2]: 0.42 ± 0.01; % unbound to human serum protein (human serum protein): 12.4±0.5 (n = 2) %; % unbound to mouse serum protein (mouse serum protein): 29.2±2.0 (n = 2) %; IC50 (hNET): 1.7 ± 0.6 µM; % Injected Dose/g tissue, C6-hNET ([1]; 4 h p.i.): 4.02±0.35 %ID/g
